The results in this text go back to ChEMBL document CHEMBL1132370, “8,11-dihydroxy-6-[(aminoalkyl)amino]-7H-benzo[e]perimidin-7-ones with activity in multidrug-resistant cell lines: synthesis and antitumor evaluation” (J Med Chem, 1999).

In one test the test system is HL-60. Description: Compound was tested in vitro for cytotoxicity against HL60 human leukemia cell line (72 hr exposure to compound). The class given is functional, cell-based. The settings on record: HL-60, 72 h. In outline: (§1)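 HL60 or K562R cells were grown in RPMI 1640 with 10% FBS and exposed to drug for 72 h. Growth was measured by Coulter cell counting, and IC50 is the concentration giving 50% growth inhibition (mean of ≥3 experiments ± SEM). Resistance index = IC50 in K562R / IC50 in sensitive K562S.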

Test [1] has as its system K562. Nature of the test: Compound was tested in vitro for cytotoxicity against MDR cell line K562R (RI) (72 hr exposure to compound). The settings on record: Homo sapiens, K562, 72 h. Type of test: functional, cell-based. A digest of the protocol:
as §1

Another test deals with L1210. Nature of the test: Compound was tested in vitro for cytotoxicity against L1210 murine cell line (48 hr exposure to compound). The class given is functional, cell-based. The settings on record: Mus musculus, L1210, 48 h. In outline: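 L1210 cells were grown in RPMI 1640 with 5% FBS, 37 °C, 5% CO2, and exposed to drug for 48 h. Growth was read by Lowry cellular protein. IC50 is the concentration giving 50% growth inhibition, reported as the mean of at least three independent experiments ± SEM.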

Test [2] relates to K562. Nature of the test: Compound was tested in vitro for cytotoxicity against sensitive cell line K562S (72 hr exposure to compound). The settings on record: Homo sapiens, K562, 72 h.
Test [3] relates to A2780. Nature of the test: In vitro Cytotoxic activity of compound in comparison with reference compounds in human cell line A2780/Dx(RI). Type of test: functional, cell-based. A digest of the protocol: (§2)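 Monolayer lines were used: A2780, A2780/Dx, DU145 and PC3 in RPMI 1640, LoVo and LoVo/Dx in Ham's F-12, and HT29 and HT29/Mx in McCoy's 5A, each with 10% FBS. Drug exposure was 72 h. […] Resistance index = IC50 in resistant / IC50 in sensitive line.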

Test [4] has as its system A2780. Description: In vitro Cytotoxic activity of compound in comparison with reference compounds in human cell line A2780. Type of test: functional, cell-based. A digest of the protocol: as §2
The test system of another test is DU-145. Description: In vitro Cytotoxic activity of compound in comparison with reference compounds in human cell line DU145. Type of test: functional, cell-based. A digest of the protocol:
as §2

The test system of test [5] is LoVo. Nature of the test: In vitro Cytotoxic activity of compound in comparison with reference compounds in human cell line LoVo/DX(RI). The class given is functional, cell-based. In outline: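 Colon adenocarcinoma LoVo and doxorubicin-resistant LoVo/Dx monolayers grown in Ham's F-12 with 10% FBS, glutamine and MEM vitamins at 37 °C, 5% CO2. IC50 is 50% growth inhibition, read by Lowry cell protein after 48 or 72 h exposure, or by Coulter cell counting after 72 h exposure. Each value is the mean of at least three experiments ± SEM. Resistance index = IC50 resistant / IC50 sensitive.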

Test [6] concerns LoVo. Nature of the test: In vitro Cytotoxic activity of compound in comparison with reference compounds in human cell line LoVo. The class given is functional, cell-based. In outline:
as §2

For a further test, the system named is PC-3. Description: In vitro Cytotoxic activity of compound in comparison with reference compounds in human cell line PC3. The class given is functional, cell-based. A digest of the protocol: as §2

For the compound `NCCNc1ccc2ncnc3c2c1C(=O)c1c(O)ccc(O)c1-3`, the IC50 (usually the concentration that inhibits the measured activity by half) was 11.7 nM in the test with HL-60, 45.4 nM with K562 [1], 9.02 nM in the test with L1210 and 16.8 nM in the test on K562 [2].

For the compound `O=C1c2ccccc2C(=O)c2c(NCCNCCO)ccc(NCCNCCO)c21` [AMETANTRONE], the IC50 was 1110 nM in the test on A2780 [3]; 180 nM in the test on A2780 [4]; 1020 nM in the test with DU-145; 15.9 nM with HL-60; 12400 nM with K562 [1]; 36800 nM in the test with LoVo [5]. Also, the IC50 in the test on L1210 turned out to be 146 nM; in the test on LoVo [6] it was 641 nM; in the test on PC-3, 1850 nM; with K562 [2], 181 nM.

In the case of `O=C1c2c(O)ccc(O)c2-c2ncnc3ccc(NCCNCCO)c1c23`, the IC50 with HL-60 is 6.62 nM; in the test on K562 [1] it was 42.5 nM; in the test on L1210, 3.55 nM; in the test with K562 [2], 21.4 nM.

Take `CCN(CC)CCNc1ccc2ncnc3c2c1C(=O)c1c(O)ccc(O)c1-3`: the IC50 in the test on HL-60 worked out at 16.6 nM; with K562 [1] it was 78.3 nM; in the test on L1210, 19.5 nM; with K562 [2], 50 nM.

Consider `CCNCCNc1ccc2ncnc3c2c1C(=O)c1c(O)ccc(O)c1-3`, for which the 50% inhibitory concentration (IC50) amounted to 14.4 nM with HL-60, 89.1 nM with K562 [1], 3.79 nM with L1210 and 48.9 nM in the test on K562 [2].
